Test results as given in ChEMBL document CHEMBL3046143, “Occurrence and distribution of organochlorine pesticides (OCPs) in tomato (Lycopersicon esculentum) crops from organic production” (J Agric Food Chem, 2003).
Where a name gives a salt, the structure may show the parent alone.

What was measured:
[1] = tested on: Stem; experiment: Drug uptake in Solanum lycopersicum (tomato) stem after 16 to 59 days post germination by GC-ECD analysis; assay type: ADME
How it was run: (§1)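 Organically grown tomatoes: seeded October 2000 in a pine-needle-enriched plot (period 1), transplanted in November to an unamended plot (periods 2–3), harvested March 2001. Tissues were blender-homogenized and analyzed by GC-ECD on a 30 m SPB-5 capillary column, with helium carrier at 1.5 mL/min. Quantified against external OCP standards as mean ng/g dry wt; LODs were 0.12–0.4 ng/g dry wt; samples were run in duplicate.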

[2] = Root bioconcentration factor assessed as compound concentration in tomato plant dry mass to compound concentration in soil dry mass after 16 to 59 days post germination
How it was run: (§2)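 Root bioconcentration factor is the mean OCP concentration in tomato roots divided by the mean concentration in bulk soil, both on a dry weight basis. Both matrices were analyzed by GC-ECD with external standard quantification. Period 1 was in a pine-needle-enriched seedbed plot and periods 2–3 in an unamended transplant plot. Soil water content was measured by oven drying at 110 °C.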

[3] = tested on: Leaf; experiment: Drug uptake in Solanum lycopersicum (tomato) leaves after 16 to 59 days post germination by GC-ECD analysis; assay type: ADME; how it was run: as §1
[4] = tested on: Leaf; experiment: Drug uptake in Solanum lycopersicum (tomato) leaves after 1 to 15 days post germination by GC-ECD analysis; assay type: ADME; how it was run: as §1
[5] = tested on: Root; experiment: Drug uptake in Solanum lycopersicum (tomato) root after 16 to 59 days post germination by GC-ECD analysis; assay type: ADME; how it was run: as §1
[6] = tested on: Root; experiment: Drug uptake in Solanum lycopersicum (tomato) root after 60 to 151 days post germination by GC-ECD analysis; assay type: ADME; how it was run: as §1
[7] = tested on: Fruit; experiment: Drug uptake in Solanum lycopersicum (tomato) fruit flesh after 60 to 151 days post germination by GC-ECD analysis; assay type: ADME; how it was run: as §1
[8] = tested on: Fruit; experiment: Drug uptake in Solanum lycopersicum (tomato) fruit peel after 60 to 151 days post germination by GC-ECD analysis; assay type: ADME; how it was run: as §1
[9] = tested on: Leaf; experiment: Drug uptake in Solanum lycopersicum (tomato) leaves after 60 to 151 days post germination by GC-ECD analysis; assay type: ADME; how it was run: as §1
[10] = tested on: Root; experiment: Drug uptake in Solanum lycopersicum (tomato) root after 1 to 15 days post germination by GC-ECD analysis; assay type: ADME; how it was run: as §1
[11] = tested on: Stem; experiment: Drug uptake in Solanum lycopersicum (tomato) stem after 1 to 15 days post germination by GC-ECD analysis; assay type: ADME; how it was run: as §1
[12] = Root bioconcentration factor assessed as compound concentration in tomato plant dry mass to compound concentration in soil dry mass after 1 to 15 days post germination; how it was run: as §2
[13] = tested on: Stem; experiment: Drug uptake in Solanum lycopersicum (tomato) stem after 60 to 151 days post germination by GC-ECD analysis; assay type: ADME; how it was run: as §1
[14] = Octanol-water partition coefficient, log KOW of the compound; assay type: physicochemical; conditions: read-out: log KOW
[15] = Root bioconcentration factor assessed as compound concentration in tomato plant dry mass to compound concentration in soil dry mass after 60 to 151 days post germination; how it was run: as §2

Compound	Drug uptake [1]	Ratio [2]	Drug uptake [3]	Drug uptake [4]	Drug uptake [5]	Drug uptake [6]	Drug uptake [7]	Drug uptake [8]	Drug uptake [9]	Drug uptake [10]	Drug uptake [11]	Ratio [12]	Drug uptake [13]	logP [14]	Ratio [15]
O=S1OC[C@@H]2[C@H](CO1)[C@@]1(Cl)C(Cl)=C(Cl)[C@]2(Cl)C1(Cl)Cl (stereo partly drawn) [ALPHA-ENDOSULFAN]	0.9 ng/g	18.6	1.5 ng/g	1 ng/g	1.3 ng/g	0.3 ng/g	4.5 ng/g	12.3 ng/g	3.5 ng/g	0.8 ng/g	1.2 ng/g	10	0.9 ng/g	< 4	4.3
Cl[C@H]1[C@H](Cl)[C@H](Cl)[C@@H](Cl)[C@H](Cl)[C@H]1Cl [ALPHA-HEXACHLOROCYCLOHEXANE]	1.1 ng/g	4	0.8 ng/g	1.2 ng/g	0.4 ng/g	1.3 ng/g	7.4 ng/g	1.4 ng/g	0.6 ng/g	1.9 ng/g	1.7 ng/g	9.5	1.3 ng/g	< 4	13
O=S1OC[C@@H]2[C@H](CO1)[C@]1(Cl)C(Cl)=C(Cl)[C@]2(Cl)C1(Cl)Cl (stereo partly drawn) [BETA-ENDOSULFAN]	3.2 ng/g	15	2.9 ng/g	1.1 ng/g	0.9 ng/g	0.9 ng/g	6.6 ng/g	10.8 ng/g	3.3 ng/g	2 ng/g	1.1 ng/g	50	1.6 ng/g	< 4	15
Cl[C@H]1[C@H](Cl)[C@@H](Cl)[C@H](Cl)[C@@H](Cl)[C@@H]1Cl [BETA-HEXACHLOROCYCLOHEXANE]	4.2 ng/g	2.7	2.2 ng/g	4.2 ng/g	1.1 ng/g	1.2 ng/g	5.4 ng/g	1.5 ng/g	1.6 ng/g	3.7 ng/g	8.9 ng/g	9.2	2.1 ng/g	< 4	3
Clc1ccc(C(c2ccc(Cl)cc2)C(Cl)(Cl)Cl)cc1 [CHLOROPHENOTHANE]	10.5 ng/g	–	8.24 ng/g	8.9 ng/g	2.5 ng/g	7.3 ng/g	29.2 ng/g	8.8 ng/g	2.3 ng/g	19.2 ng/g	9.4 ng/g	2.6	6.8 ng/g	> 6	–
Cl[C@H]1[C@H](Cl)[C@@H](Cl)[C@H](Cl)[C@@H](Cl)[C@H]1Cl [DELTA-HEXACHLOROCYCLOHEXANE]	3.6 ng/g	0.7	1.1 ng/g	2.4 ng/g	0.8 ng/g	1.7 ng/g	2.3 ng/g	1.4 ng/g	1.2 ng/g	3.7 ng/g	4.7 ng/g	18.5	1.6 ng/g	< 4	1.5
ClC(Cl)=C(c1ccc(Cl)cc1)c1ccc(Cl)cc1 [DICHLORODIPHENYLDICHLOROETHYLENE]	8.6 ng/g	–	2.2 ng/g	2.8 ng/g	23.2 ng/g	2.4 ng/g	6.4 ng/g	3.2 ng/g	6 ng/g	9.1 ng/g	7.4 ng/g	5.3	1.8 ng/g	–	–
O=S1(=O)OCC2C(CO1)C1(Cl)C(Cl)=C(Cl)C2(Cl)C1(Cl)Cl (stereo not given) [ENDOSULFAN SULFATE]	99.7 ng/g	1.3	48.2 ng/g	126.5 ng/g	21.1 ng/g	71.4 ng/g	305.5 ng/g	80.6 ng/g	38.2 ng/g	151.6 ng/g	246.9 ng/g	9.2	82.1 ng/g	< 4	4.5
Cl[C@H]1[C@H](Cl)[C@@H](Cl)[C@@H](Cl)[C@H](Cl)[C@H]1Cl [LINDANE]	9.4 ng/g	3.9	4 ng/g	9.9 ng/g	4.7 ng/g	3.9 ng/g	14.4 ng/g	2.1 ng/g	0.9 ng/g	16.2 ng/g	27.5 ng/g	12.3	4.6 ng/g	< 4	3.2
